Data as given in ChEMBL document CHEMBL3792302, “N-Phenyl indole derivatives as AT1 antagonists with anti-hypertension activities: Design, synthesis and biological evaluation” (Eur J Med Chem, 2016).
Values belong to the molecule of their own block, whether it stands above or below them. Active and inactive are the calls of the source. The rule behind the calls is not given here.

Tests used:
[1] = (§1) Displacement of [125I]-Sar1,Ile8-angiotensin 2 from AT1 receptor in Sprague-Dawley rat vascular smooth muscle cells after 150 mins by gamma counting analysis
Procedure, shortened: (§2)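 Competition radioligand binding to the AT1 receptor was run on vascular smooth muscle cells with [125I]-AII as the labelled ligand. Affinity is reported as IC50 and Ki, given as ± SEM.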

Rattus norvegicus [2] = species: Rattus norvegicus; assay: as §1; procedure, shortened: as §2
Rattus norvegicus [3] = assay: Antihypertensive activity in SHR rat assessed as reduction in mean blood pressure at 10 mg/kg, po measured upto 24 hrs post dosing; assay type: functional
Procedure, shortened: (§3)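 Spontaneously hypertensive rats received test agents orally at 5 or 10 mg/kg, with losartan and telmisartan at 10 mg/kg as references. Mean blood pressure was tracked for over 24 h after dosing and compared with a negative control group. Significance versus control was set at p<0.05 and p<0.01.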

Rattus norvegicus [4] = assay: Antihypertensive activity in SHR rat assessed as reduction in mean blood pressure at 5 mg/kg, po measured upto 24 hrs post dosing; assay type: functional, organism-based; procedure, shortened: as §3
Mus musculus [5] = assay: Acute toxicity in ICR mouse assessed as hyperthyroidism at 480 to 937 mg/kg, ig administered daily for 2 weeks measured after 6 hrs post last dose; conditions: in vivo, po
[6] = Acute toxicity in intragastrically dosed ICR mouse assessed as mortality administered daily for 2 weeks measured during compound dosing; assay type: organism-based; conditions: in vivo, po
Procedure, shortened: (§4)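 Mice were given single-compound dose groups of 307.20, 384.00, 480.00, 600.00, 750.00 and 937 mg/kg. Body weight of survivors was checked after 2 weeks. Mortality (%) was scored per dose group, and LD50 with 95% confidence interval was derived from log(dose) versus mortality.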

Mus musculus [7] = assay: Acute toxicity in ICR mouse assessed as respiratory movements at 384 mg/kg, ig administered daily for 2 weeks measured during compound dosing; assay type: organism-based; conditions: in vivo, po, 336 h; procedure, shortened: as §4
Mus musculus [8] = assay: Acute toxicity in ICR mouse assessed as respiratory movements at 307.20 mg/kg, ig administered daily for 2 weeks measured during compound dosing; assay type: organism-based; conditions: in vivo, po, 307.2 mg/kg, 336 h; procedure, shortened: as §4
[9] = Acute toxicity in ICR mouse assessed as mortality at 750 mg/kg, ig administered daily for 2 weeks measured during compound dosing; assay type: organism-based; conditions: in vivo, po; procedure, shortened: as §4
[10] = Acute toxicity in ICR mouse assessed as mortality at 480 mg/kg, ig administered daily for 2 weeks measured during compound dosing; assay type: organism-based; conditions: in vivo, po; procedure, shortened: as §4
[11] = Acute toxicity in ICR mouse assessed as mortality at 384 mg/kg, ig administered daily for 2 weeks measured during compound dosing; assay type: organism-based; conditions: in vivo, po; procedure, shortened: as §4
Mus musculus [12] = assay: Acute toxicity in ICR mouse assessed as skin changes at 307.20 mg/kg, ig administered daily for 2 weeks measured during compound dosing; assay type: organism-based; conditions: in vivo, po, 307.2 mg/kg, 336 h; procedure, shortened: as §4
Mus musculus [13] = assay: Acute toxicity in ICR mouse assessed as mobility at 384 mg/kg, ig administered daily for 2 weeks measured during compound dosing; assay type: organism-based; conditions: in vivo, po, 336 h; procedure, shortened: as §4
Mus musculus [14] = assay: Acute toxicity in ICR mouse assessed as skin changes at 384 mg/kg, ig administered daily for 2 weeks measured during compound dosing; assay type: organism-based; conditions: in vivo, po, 336 h; procedure, shortened: as §4
[15] = Acute toxicity in ICR mouse assessed as mortality at 307.20 mg/kg, ig administered daily for 2 weeks measured during compound dosing; assay type: organism-based; conditions: in vivo, po, 307.2 mg/kg; procedure, shortened: as §4
Mus musculus [16] = assay: Acute toxicity in ICR mouse assessed as mobility at 307.20 mg/kg, ig administered daily for 2 weeks measured during compound dosing; assay type: organism-based; conditions: in vivo, po, 307.2 mg/kg, 336 h; procedure, shortened: as §4
[17] = Acute toxicity in ICR mouse assessed as mortality at 600 mg/kg, ig administered daily for 2 weeks measured during compound dosing; assay type: organism-based; conditions: in vivo, po; procedure, shortened: as §4
[18] = Acute toxicity in ICR mouse assessed as mortality at 937 mg/kg, ig administered daily for 2 weeks measured during compound dosing; assay type: organism-based; conditions: in vivo, po; procedure, shortened: as §4
Mus musculus [19] = assay: Acute toxicity in ICR mouse assessed as aggressiveness at 307.20 mg/kg, ig administered daily for 2 weeks measured during compound dosing; assay type: organism-based; conditions: in vivo, po, 307.2 mg/kg, 336 h; procedure, shortened: as §4
Mus musculus [20] = assay: Acute toxicity in ICR mouse assessed as aggressiveness at 384 mg/kg, ig administered daily for 2 weeks measured during compound dosing; assay type: organism-based; conditions: in vivo, po, 336 h; procedure, shortened: as §4
Rattus norvegicus [21] = assay: Antihypertensive activity in po dosed SHR rat assessed as reduction in mean blood pressure measured upto 24 hrs post dosing; assay type: functional, organism-based
Procedure, shortened: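 In spontaneously hypertensive rats, test compounds were given orally at 5 and 10 mg/kg, with losartan and telmisartan references at 10 mg/kg. Mean blood pressure was followed over time to beyond 24 h post-dose and compared with a negative control group. Significance was set at p<0.05 and p<0.01.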

Mus musculus [22] = assay: Acute toxicity in ICR mouse assessed as pathological changes in organs and tissues at 307.20 to 937, ig administered daily for 2 weeks measured on fifteenth day; assay type: organism-based; conditions: in vivo, po, 336 h
Rattus norvegicus [23] = assay: Antihypertensive activity in SHR rat assessed as reduction in mean blood pressure at 10 mg/kg, po measured after 6 hrs post dosing; assay type: functional; procedure, shortened: as §3
Mus musculus [24] = assay: Acute toxicity in ICR mouse assessed as change in body weight at 307.20 to 937 mg/kg, ig administered daily for 2 weeks during compound dosing; assay type: organism-based; conditions: in vivo, po, 336 h; procedure, shortened: as §4
Mus musculus [25] = assay: Acute toxicity in ICR mouse assessed as obvious untoward reaction at 307.20 to 937, ig administered daily for 2 weeks during compound dosing; assay type: organism-based; conditions: in vivo, po, 336 h; procedure, shortened: as §4

IC50 [1]: 1.17 nM | Activity (Rattus norvegicus [2]): Dose-dependent effect
Structure (SMILES): CCc1nc2c(C)cc(-c3ccccn3)cc2n1Cc1ccc2c(ccn2-c2ccccc2C(=O)O)c1
Ki [1]: 0.84 nM | Activity (Rattus norvegicus [3]): 42 mmHg

IC50 [1]: 3.39 nM | Activity (Rattus norvegicus [2]): Dose-dependent effect
Structure (SMILES): CCCc1nc2c(C)cc(-c3nc4ccccc4n3C)cc2n1Cc1cccc2c1ccn2-c1ccccc1-c1nnn[nH]1
Ki [1]: 2.12 nM | Activity (Rattus norvegicus [3]): Active | Activity (Rattus norvegicus [4]): Active

Structure (SMILES): CCCc1nc2c(C)cc(-c3nc4ccccc4n3C)cc2n1Cc1cccc2c1ccn2-c1ccccc1C(=O)O
Activity (Mus musculus [5]): Toxic | LD50 at 336 h [6]: 526 mg/kg | IC50 [1]: 0.36 nM | Ki [1]: 0.23 nM | Activity (Rattus norvegicus [2]): Dose-dependent effect | Activity (Rattus norvegicus [3]): Active | Activity (Mus musculus [7]): Non-toxic | Activity (Mus musculus [8]): Non-toxic | mortality at 336 h [9]: 90% | mortality at 336 h [10]: 50% | mortality at 336 h [11]: 10% | Activity (Mus musculus [12]): Non-toxic | Activity (Mus musculus [13]): Non-toxic | Activity (Mus musculus [14]): Non-toxic | mortality at 336 h [15]: 0% | Activity (Mus musculus [16]): Non-toxic | mortality at 336 h [17]: 60% | mortality at 336 h [18]: 100% | Activity (Mus musculus [19]): Non-toxic | Activity (Mus musculus [20]): Non-toxic | Activity (Rattus norvegicus [21]): Dose-dependent effect | Activity (Mus musculus [22]): Non-toxic | Activity (Rattus norvegicus [4]): Active | Activity (Rattus norvegicus [23]): 64 mmHg | Activity (Mus musculus [24]): Non-toxic | Activity (Mus musculus [25]): Non-toxic

IC50 [1]: 3.55 nM | Activity (Rattus norvegicus [2]): Dose-dependent effect
Structure (SMILES): CCc1nc2c(C)cc(-c3ccccn3)cc2n1Cc1cccc2c1ccn2-c1ccccc1C(=O)O
Ki [1]: 2.57 nM | Activity (Rattus norvegicus [3]): Active | Activity (Rattus norvegicus [4]): Active

IC50 [1]: 7.46 nM | Activity (Rattus norvegicus [2]): Dose-dependent effect
Structure (SMILES): Cc1cc(-c2nc3ccccc3n2C)cc2c1nc(C)n2Cc1cccc2c1ccn2-c1ccccc1C(=O)O
Ki [1]: 4.66 nM | Activity (Rattus norvegicus [3]): inactive | Activity (Rattus norvegicus [4]): inactive

IC50 [1]: 3.27 nM | Activity (Rattus norvegicus [2]): Dose-dependent effect
Structure (SMILES): CCCc1nc2c(C)cc(-c3ccccn3)cc2n1Cc1ccc2c(ccn2-c2ccccc2C(=O)O)c1
Ki [1]: 2.37 nM | Activity (Rattus norvegicus [3]): 43 mmHg

IC50 [1]: 11.3 nM | Activity (Rattus norvegicus [2]): Dose-dependent effect
Structure (SMILES): CCCCCc1nc2c(C)cc(-c3nc4ccccc4n3C)cc2n1Cc1cccc2c1ccn2-c1ccccc1C(=O)O
Ki [1]: 7.06 nM | Activity (Rattus norvegicus [3]): inactive | Activity (Rattus norvegicus [4]): inactive

IC50 [1]: 20.1 nM | Activity (Rattus norvegicus [2]): Dose-dependent effect
Structure (SMILES): CCCCc1nc(Cl)c(CO)n1Cc1ccc(-c2ccccc2-c2nnn[nH]2)cc1 [LOSARTAN]
Ki [1]: 13.1 nM | Activity (Rattus norvegicus [3]): 43 mmHg

IC50 [1]: 2.61 nM | Activity (Rattus norvegicus [2]): Dose-dependent effect
Structure (SMILES): CCCCc1nc2c(C)cc(-c3nc4ccccc4n3C)cc2n1Cc1cccc2c1ccn2-c1ccccc1C(=O)O
Ki [1]: 1.63 nM | Activity (Rattus norvegicus [3]): inactive | Activity (Rattus norvegicus [4]): inactive

IC50 [1]: 8.25 nM | Activity (Rattus norvegicus [2]): Dose-dependent effect
Structure (SMILES): Cc1cc(-c2nc3ccccc3n2C)cc2c1nc(C)n2Cc1ccc2c(ccn2-c2ccccc2C(=O)O)c1
Ki [1]: 5.13 nM | Activity (Rattus norvegicus [3]): 44 mmHg

IC50 [1]: 5.63 nM | Activity (Rattus norvegicus [2]): Dose-dependent effect
Structure (SMILES): CCCCc1nc2c(C)cc(-c3ccccn3)cc2n1Cc1cccc2c1ccn2-c1ccccc1C(=O)O
Ki [1]: 4.08 nM | Activity (Rattus norvegicus [3]): Active | Activity (Rattus norvegicus [4]): Active

IC50 [1]: 0.92 nM | Activity (Rattus norvegicus [2]): Dose-dependent effect
Structure (SMILES): CCCCCc1nc2c(C)cc(-c3nc4ccccc4n3C)cc2n1Cc1ccc2c(ccn2-c2ccccc2C(=O)O)c1
Ki [1]: 0.67 nM | Activity (Rattus norvegicus [3]): 53 mmHg

IC50 [1]: 3.76 nM | Activity (Rattus norvegicus [2]): Dose-dependent effect
Structure (SMILES): CCCc1nc2c(C)cc(-c3nc4ccccc4n3C)cc2n1Cc1ccc2c(ccn2-c2ccccc2C(=O)O)c1
Ki [1]: 2.35 nM | Activity (Rattus norvegicus [3]): Active | Activity (Rattus norvegicus [4]): Active

IC50 [1]: 4.7 nM | Activity (Rattus norvegicus [2]): Dose-dependent effect
Structure (SMILES): CCCc1nc2c(C)cc(-c3ccccn3)cc2n1Cc1cccc2c1ccn2-c1ccccc1C(=O)O
Ki [1]: 3.4 nM | Activity (Rattus norvegicus [3]): Active | Activity (Rattus norvegicus [4]): Active

IC50 [1]: 2.23 nM | Activity (Rattus norvegicus [2]): Dose-dependent effect
Structure (SMILES): CCCCc1nc2c(C)cc(-c3nc4ccccc4n3C)cc2n1Cc1ccc2c(ccn2-c2ccccc2C(=O)O)c1
Ki [1]: 1.39 nM | Activity (Rattus norvegicus [3]): Active | Activity (Rattus norvegicus [4]): Active

IC50 [1]: 1.83 nM | Activity (Rattus norvegicus [2]): Dose-dependent effect
Structure (SMILES): CCc1nc2c(C)cc(-c3nc4ccccc4n3C)cc2n1Cc1cccc2c1ccn2-c1ccccc1C(=O)O
Ki [1]: 1.14 nM | Activity (Rattus norvegicus [3]): Active | Activity (Rattus norvegicus [4]): Active

IC50 [1]: 5.61 nM | Activity (Rattus norvegicus [2]): Dose-dependent effect
Structure (SMILES): CCCCc1nc2c(C)cc(-c3ccccn3)cc2n1Cc1ccc2c(ccn2-c2ccccc2C(=O)O)c1
Ki [1]: 4.06 nM | Activity (Rattus norvegicus [3]): inactive | Activity (Rattus norvegicus [4]): inactive

IC50 [1]: 13.1 nM | Activity (Rattus norvegicus [2]): Dose-dependent effect
Structure (SMILES): CCc1nc2c(C)cc(-c3nc4ccccc4n3C)cc2n1Cc1ccc2c(ccn2-c2ccccc2C(=O)O)c1
Ki [1]: 8.16 nM | Activity (Rattus norvegicus [3]): inactive | Activity (Rattus norvegicus [4]): inactive

IC50 [1]: 3.8 nM | Activity (Rattus norvegicus [2]): Dose-dependent effect
Structure (SMILES): CCCc1nc2c(C)cc(-c3nc4ccccc4n3C)cc2n1Cc1ccc(-c2ccccc2C(=O)O)cc1 [TELMISARTAN]
Ki [1]: 2.75 nM | Activity (Rattus norvegicus [3]): Active
